Results reported in ChEMBL document CHEMBL1156597, “Structure-activity relationship of kahalalide F synthetic analogues” (J Med Chem, 2008).

How the values were obtained:
[1] = tested on: DU-145; experiment: Cytotoxicity against human DU145 cells after 48 hrs by SRB assay; type: functional, cell-based; settings: Homo sapiens, DU-145, 48 h; for CC50: read-out: LC50 (the source's name)
Outline: (§1)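 Cells grown in RPMI 1640 with 10% FBS and penicillin/streptomycin at 37 °C and 5% CO₂, trypsinized, then seeded at 5 × 10³/well. After 18 h drug-free attachment, samples in DMSO/EtOH/PBS (0.5:0.5:99) were added for 48 h continuous exposure. Cells were fixed with cold TCA (1 h, 4 °C) and stained with SRB (10 min). Tris-solubilized stain read at 490 nm. Triplicate wells, mean ± SD; GI₅₀ derived.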

[2] = tested on: SK-MEL-28; experiment: Cytotoxicity against human SK-MEL-28 cells after 48 hrs by SRB assay; type: functional, cell-based; settings: Homo sapiens, SK-MEL-28, 48 h; for CC50: read-out: LC50 (the source's name); outline: as §1
[3] = tested on: LoVo; experiment: Cytotoxicity against human LoVo cells after 48 hrs by SRB assay; type: functional; settings: for CC50: read-out: LC50 (the source's name)
[4] = tested on: LoVo; experiment: Cytotoxicity against human doxorubicin resistant LoVo cells after 48 hrs by SRB assay; type: functional; settings: for CC50: read-out: LC50 (the source's name); outline: as §1
[5] = Cytotoxicity against human IGROV cells after 48 hrs by SRB assay; type: functional; settings: for CC50: read-out: LC50 (the source's name); outline: as §1
[6] = tested on: HT-29; experiment: Cytotoxicity against human HT29 cells after 48 hrs by SRB assay; type: functional, cell-based; settings: Homo sapiens, HT-29, 48 h; for CC50: read-out: LC50 (the source's name); outline: as §1
[7] = tested on: A549; experiment: Cytotoxicity against human A549 cells after 48 hrs by SRB assay; type: functional, cell-based; settings: Homo sapiens, A549, 48 h; outline: as §1
[8] = tested on: PANC-1; experiment: Cytotoxicity against human PANC1 cells after 48 hrs by SRB assay; type: functional; settings: PANC-1, 48 h; for CC50: read-out: LC50 (the source's name); outline: as §1
[9] = tested on: HeLa; experiment: Cytotoxicity against human HeLa cells after 48 hrs by SRB assay; type: functional; settings: for CC50: read-out: LC50 (the source's name); outline: as §1
[10] = tested on: SK-BR-3; experiment: Cytotoxicity against human SKBR3 cells after 48 hrs by SRB assay; type: functional; settings: SK-BR-3, 48 h; for CC50: read-out: LC50 (the source's name); outline: as §1
[11] = tested on: K562; experiment: Cytotoxicity against human K562 cells after 48 hrs by SRB assay; type: functional; settings: K562, 48 h; for CC50: read-out: LC50 (the source's name); outline: as §1
[12] = Cytotoxicity against human IGROV-ET cells after 48 hrs by SRB assay; type: functional; settings: for CC50: read-out: LC50 (the source's name); outline: as §1
[13] = Cytotoxicity against human HeLa-APL cells after 48 hrs by SRB assay; type: functional; outline: as §1
[14] = tested on: LNCaP; experiment: Cytotoxicity against human LNcaP cells after 48 hrs by SRB assay; type: functional; settings: for CC50: read-out: LC50 (the source's name); outline: as §1

C/C=C1\NC(=O)[C@H](Cc2ccccc2)NC(=O)[C@@H](C(C)C)NC(=O)[C@@H]([C@H](C)CC)NC(=O)[C@H](NC(=O)[C@H](NC(=O)[C@H](CCCN)NC(=O)[C@H]2CCCN2C(=O)[C@H](NC(=O)[C@@H](NC(=O)[C@@H](NC(=O)[C@H](NC(=O)CC[C@@H](C)[C@H]2CC[C@H]3[C@@H]4CC[C@@H]5C[C@H](OC(=O)C(F)(F)F)CC[C@]5(C)[C@H]4CC[C@]23C)C(C)C)[C@@H](C)O)C(C)C)C(C)C)[C@H](C)CC)[C@H](C)OC(=O)[C@H](C(C)C)NC1=O
GI50 [1]: 524 nM
GI50 ([1]; read-out: GI50): 394 nM
CC50 [1]: 568 nM
GI50 [2]: 190 nM
GI50 ([2]; read-out: GI50): 209 nM
CC50 [2]: 172 nM
GI50 [3]: 340 nM
TGI [3]: 374 nM
CC50 [3]: 795 nM
GI50 [4]: 227 nM
TGI [4]: 220 nM
CC50 [4]: 211 nM
GI50 [5]: 500 nM
GI50 ([5]; read-out: GI50): 375 nM
CC50 [5]: 404 nM
GI50 [6]: 387 nM
TGI [6]: 450 nM
CC50 [6]: 761 nM
GI50 [7]: 949 nM
LC50 [7]: 851 nM
GI50 ([7]; read-out: GI50): 1060 nM
GI50 [8]: 1640 nM
TGI [8]: 1440 nM
CC50 [8]: 1440 nM
GI50 [9]: 1070 nM
TGI [9]: 978 nM
CC50 [9]: 886 nM
TGI [10]: 166 nM
GI50 ([10]; read-out: GI50): 118 nM
CC50 [10]: 233 nM
GI50 [11]: 967 nM
TGI [11]: 795 nM
CC50 [11]: 1170 nM
GI50 [12]: 406 nM
GI50 ([12]; read-out: GI50): 352 nM
CC50 [12]: 468 nM
GI50 [13]: 1040 nM
LC50 (concentration giving 50% net cell kill) [13]: 638 nM
TGI [13]: 802 nM
GI50 [14]: 851 nM
TGI [14]: 912 nM
CC50 [14]: 980 nM

CC[C@@H](C)[C@@H](NC(=O)[C@H](CCCN)NC(=O)[C@H]1CCCN1C(=O)[C@H](NC(=O)[C@@H](NC(=O)[C@@H](NC(=O)[C@H](NC(=O)CCCC(C)C)C(C)C)[C@@H](C)O)C(C)C)C(C)C)C(=O)N[C@H]1C(=O)N[C@H]([C@H](C)CC)C(=O)N[C@H](C(C)C)C(=O)N[C@@H](Cc2ccccc2)C(=O)NC(C)(C)C(=O)N[C@@H](C(C)C)C(=O)O[C@H]1C
TGI [1]: 1390 nM
GI50 ([1]; read-out: GI50): 1640 nM
CC50 [1]: 1170 nM
TGI [2]: 3080 nM
GI50 ([2]; read-out: GI50): 2180 nM
CC50 [2]: 1740 nM
GI50 [3]: 2320 nM
TGI [3]: 2310 nM
CC50 [3]: 2070 nM
GI50 [4]: 1590 nM
TGI [4]: 1500 nM
CC50 [4]: 456 nM
GI50 [5]: 790 nM
GI50 ([5]; read-out: GI50): 1790 nM
CC50 [5]: 368 nM
GI50 [6]: 2350 nM
TGI [6]: 2120 nM
CC50 [6]: 743 nM
LC50 [7]: 1430 nM
CC50 [8]: 1770 nM
CC50 [9]: 1090 nM
TGI [10]: 1980 nM
GI50 ([10]; read-out: GI50): 2130 nM
CC50 [10]: 777 nM
CC50 [11]: 1930 nM
GI50 [12]: 668 nM
GI50 ([12]; read-out: GI50): 1080 nM
CC50 [12]: 423 nM
GI50 [13]: 2790 nM
LC50 (concentration giving 50% net cell kill) [13]: 1430 nM
TGI [13]: 2800 nM
CC50 [14]: 1390 nM

C/C=C1\NC(=O)[C@H](Cc2ccccc2)NC(=O)[C@@H](C(C)C)NC(=O)[C@@H]([C@H](C)CC)NC(=O)[C@H](NC(=O)[C@H](NC(=O)[C@H](CCCN)NC(=O)[C@H]2CCCN2C(=O)[C@H](NC(=O)[C@@H](NC(=O)[C@@H](NC(=O)[C@H](NC(=O)CCCCCCC)C(C)C)[C@@H](C)O)C(C)C)C(C)C)[C@H](C)CC)[C@H](C)OC(=O)[C@H](C(C)C)NC1=O
GI50 [1]: 666 nM
GI50 ([1]; read-out: GI50): 578 nM
CC50 [1]: 758 nM
GI50 [2]: 949 nM
GI50 ([2]; read-out: GI50): 933 nM
CC50 [2]: 966 nM
GI50 [3]: 321 nM
TGI [3]: 396 nM
CC50 [3]: 443 nM
GI50 [4]: 299 nM
TGI [4]: 289 nM
CC50 [4]: 278 nM
GI50 [5]: 580 nM
GI50 ([5]; read-out: GI50): 684 nM
CC50 [5]: 509 nM
GI50 [6]: 578 nM
TGI [6]: 587 nM
CC50 [6]: 917 nM
LC50 [7]: 1200 nM
TGI [7]: 1130 nM
GI50 ([7]; read-out: GI50): 1050 nM
GI50 [8]: 2830 nM
TGI [8]: 4210 nM
CC50 [8]: 2290 nM
GI50 [9]: 946 nM
TGI [9]: 1010 nM
CC50 [9]: 1080 nM
TGI [10]: 359 nM
GI50 ([10]; read-out: GI50): 343 nM
CC50 [10]: 374 nM
GI50 [11]: 1000 nM
TGI [11]: 1230 nM
CC50 [11]: 1500 nM
GI50 [12]: 513 nM
GI50 ([12]; read-out: GI50): 529 nM
CC50 [12]: 393 nM
GI50 [13]: 527 nM
LC50 (concentration giving 50% net cell kill) [13]: 1220 nM
TGI [13]: 808 nM
GI50 [14]: 779 nM
TGI [14]: 837 nM
CC50 [14]: 889 nM

C/C=C1\NC(=O)[C@H](Cc2ccccc2)NC(=O)[C@@H](C(C)C)NC(=O)[C@@H]([C@H](C)CC)NC(=O)[C@H](NC(=O)[C@H](NC(=O)[C@H](CCCN)NC(=O)[C@H]2CCCN2C(=O)[C@H](NC(=O)[C@@H](NC(=O)[C@@H](NC(=O)[C@@H](CC2CCCCC2)NC(=O)CCCC(C)C)[C@@H](C)O)C(C)C)C(C)C)[C@H](C)CC)[C@H](C)OC(=O)[C@H](C(C)C)NC1=O
TGI [1]: 1200 nM
GI50 ([1]; read-out: GI50): 1410 nM
CC50 [1]: 1030 nM
TGI [2]: 1470 nM
GI50 ([2]; read-out: GI50): 1730 nM
CC50 [2]: 1230 nM
GI50 [3]: 2090 nM
TGI [3]: 2130 nM
CC50 [3]: 2180 nM
GI50 [4]: 825 nM
TGI [4]: 746 nM
CC50 [4]: 247 nM
TGI [5]: 8320 nM
GI50 ([5]; read-out: GI50): 1270 nM
CC50 [5]: 401 nM
GI50 [6]: 2010 nM
TGI [6]: 2310 nM
CC50 [6]: 2650 nM
LC50 [7]: 1770 nM
TGI [7]: 2180 nM
GI50 ([7]; read-out: GI50): 1970 nM
CC50 [8]: 2440 nM
GI50 [9]: 1300 nM
TGI [9]: 1090 nM
CC50 [9]: 917 nM
TGI [10]: 862 nM
GI50 ([10]; read-out: GI50): 789 nM
CC50 [10]: 4990 nM
GI50 [11]: 2100 nM
TGI [11]: 3070 nM
CC50 [11]: 2340 nM
TGI [12]: 1230 nM
GI50 ([12]; read-out: GI50): 1090 nM
CC50 [12]: 373 nM
GI50 [13]: 1450 nM
LC50 (concentration giving 50% net cell kill) [13]: 1140 nM
TGI [13]: 1290 nM
GI50 [14]: 2980 nM
TGI [14]: 3460 nM
CC50 [14]: 1720 nM

C/C=C1\NC(=O)[C@H](Cc2ccccc2)NC(=O)[C@@H](C(C)C)NC(=O)[C@@H]([C@H](C)CC)NC(=O)[C@H](NC(=O)[C@H](NC(=O)[C@H](CCCN)NC(=O)[C@H]2CCCN2C(=O)[C@H](NC(=O)[C@@H](NC(=O)[C@@H](NC(=O)[C@H](NC(=O)CCCCCCCCCC)C(C)C)[C@@H](C)O)C(C)C)C(C)C)[C@H](C)CC)[C@H](C)OC(=O)[C@H](C(C)C)NC1=O
GI50 [1]: 188 nM
GI50 ([1]; read-out: GI50): 183 nM
CC50 [1]: 260 nM
GI50 [2]: 251 nM
GI50 ([2]; read-out: GI50): 193 nM
CC50 [2]: 561 nM
GI50 [3]: 287 nM
TGI [3]: 319 nM
CC50 [3]: 352 nM
GI50 [4]: 96.2 nM
TGI [4]: 189 nM
CC50 [4]: 265 nM
GI50 [5]: 146 nM
GI50 ([5]; read-out: GI50): 218 nM
CC50 [5]: 196 nM
GI50 [6]: 371 nM
TGI [6]: 354 nM
CC50 [6]: 201 nM
GI50 [7]: 186 nM
LC50 [7]: 456 nM
GI50 ([7]; read-out: GI50): 160 nM
GI50 [8]: 1630 nM
TGI [8]: 1540 nM
CC50 [8]: 1440 nM
GI50 [9]: 139 nM
TGI [9]: 129 nM
CC50 [9]: 120 nM
GI50 [10]: 69.9 nM
GI50 ([10]; read-out: GI50): 61.4 nM
CC50 [10]: 73.6 nM
CC50 [11]: 1170 nM
GI50 [12]: 218 nM
GI50 ([12]; read-out: GI50): 166 nM
CC50 [12]: 318 nM
GI50 [13]: 237 nM
LC50 (concentration giving 50% net cell kill) [13]: 760 nM
TGI [13]: 399 nM
GI50 [14]: 423 nM
TGI [14]: 586 nM
CC50 [14]: 720 nM
